Measured values as given in ChEMBL document CHEMBL1134579, “Design and biological activity of (S)-4-(5-([1-(3-chlorobenzyl)-2-oxopyrrolidin-3-ylamino]methyl)imidazol-1-ylmethyl)benzonitrile, a 3-aminopyrrolidinone farnesyltransferase inhibitor with excellent cell potency” (J Med Chem, 2001).
pIC50: −log10 of the molar value.

How the values were obtained:
[1] = biological target: Protein farnesyltransferase (Homo sapiens, UniProt P49354+P49356); assay: In vitro inhibition of farnesyl transferase using purified recombinant human enzyme; assay type: protein-complex assay
Procedure, shortened: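 Purified recombinant human FTase with [1-³H]FPP and a recombinant protein substrate carrying the K-Ras C-terminus (CVIM). Labeled farnesyl incorporation measured by acid precipitation of total protein and scintillation counting. Final methanol or DMSO 0.5 vol %. Mostly run at least twice; SD given for n≥3.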

[2] = biological target: Geranylgeranyl transferase type-1 subunit beta (Homo sapiens, UniProt P53609); assay: Inhibitory concentration of geranylgeranyl-protein transferase type I
[3] = biological target: Voltage-gated inwardly rectifying potassium channel KCNH2 (Homo sapiens, UniProt Q12809)
[4] = biological target: Protein farnesyltransferase (Rattus norvegicus); assay: Concentration required to displace 50% of a potent radiolabeled FTI from farnesyl transferase in cultured H-ras-transformed Rat1 cells

Chain of Geranylgeranyl transferase type-1 subunit beta (P53609 whole entry): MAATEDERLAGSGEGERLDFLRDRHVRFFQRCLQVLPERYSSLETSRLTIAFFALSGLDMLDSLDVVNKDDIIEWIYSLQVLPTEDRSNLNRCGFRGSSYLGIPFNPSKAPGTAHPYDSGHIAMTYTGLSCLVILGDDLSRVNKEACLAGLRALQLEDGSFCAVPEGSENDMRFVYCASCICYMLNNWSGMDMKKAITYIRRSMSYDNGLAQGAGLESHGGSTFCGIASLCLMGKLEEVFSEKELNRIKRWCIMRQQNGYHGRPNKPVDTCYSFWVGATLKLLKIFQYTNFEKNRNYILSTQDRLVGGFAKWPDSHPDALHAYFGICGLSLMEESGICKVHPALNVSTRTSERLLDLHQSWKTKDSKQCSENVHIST
Chain of Voltage-gated inwardly rectifying potassium channel KCNH2 (Q12809 whole entry): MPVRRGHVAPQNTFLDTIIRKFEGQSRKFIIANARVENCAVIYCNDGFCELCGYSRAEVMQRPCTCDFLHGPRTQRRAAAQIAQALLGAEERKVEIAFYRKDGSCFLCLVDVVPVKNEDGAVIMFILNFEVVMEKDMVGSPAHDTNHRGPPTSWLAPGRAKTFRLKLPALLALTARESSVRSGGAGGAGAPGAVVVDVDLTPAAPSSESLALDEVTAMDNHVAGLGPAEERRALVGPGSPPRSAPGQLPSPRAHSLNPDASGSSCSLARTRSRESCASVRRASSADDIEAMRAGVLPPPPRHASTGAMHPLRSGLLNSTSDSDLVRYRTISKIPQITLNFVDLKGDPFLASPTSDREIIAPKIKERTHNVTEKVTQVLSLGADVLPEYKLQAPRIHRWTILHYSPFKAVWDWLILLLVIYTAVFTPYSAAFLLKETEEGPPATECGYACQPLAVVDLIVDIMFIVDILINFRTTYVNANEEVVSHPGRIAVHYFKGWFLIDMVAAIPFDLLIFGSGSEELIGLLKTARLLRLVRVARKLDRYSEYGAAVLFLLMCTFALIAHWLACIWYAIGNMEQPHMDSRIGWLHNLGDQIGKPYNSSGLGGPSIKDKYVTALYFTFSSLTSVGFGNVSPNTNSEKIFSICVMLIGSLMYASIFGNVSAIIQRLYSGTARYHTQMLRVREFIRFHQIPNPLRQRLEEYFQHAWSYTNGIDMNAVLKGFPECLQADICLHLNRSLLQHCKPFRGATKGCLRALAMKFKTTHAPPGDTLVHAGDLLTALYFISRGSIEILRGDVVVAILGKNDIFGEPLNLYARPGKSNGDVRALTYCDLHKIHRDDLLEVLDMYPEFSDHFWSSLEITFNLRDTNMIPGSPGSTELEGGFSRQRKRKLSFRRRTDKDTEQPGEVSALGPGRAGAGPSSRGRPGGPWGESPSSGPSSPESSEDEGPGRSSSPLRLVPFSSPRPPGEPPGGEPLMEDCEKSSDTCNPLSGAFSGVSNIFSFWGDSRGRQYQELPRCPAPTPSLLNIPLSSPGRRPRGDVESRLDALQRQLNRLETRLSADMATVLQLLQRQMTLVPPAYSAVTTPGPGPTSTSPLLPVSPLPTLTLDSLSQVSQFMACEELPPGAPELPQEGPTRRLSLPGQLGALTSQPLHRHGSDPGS

N#Cc1ccc(Cn2cncc2CN[C@H]2CCN(C(=O)c3cccnc3N)C2)cc1
pIC50 [1]: 6.01 | pIC50 [2]: < 4.30 | pIC50 [3]: < 4.30

N#Cc1ccc(Cn2cncc2CCN[C@H]2CCN(CCc3ccccc3)C2=O)cc1
pIC50 [1]: 6.62 | pIC50 [2]: 5.55

N#Cc1ccc(Cn2cncc2CN[C@H]2CCN(Cc3ccccc3)C2=O)cc1
pIC50 [2]: 4.40 | pIC50 [3]: 5.14

N#Cc1ccc(Cn2cncc2CCN[C@H]2CCN(c3ccccc3)C2=O)cc1
pIC50 [1]: 6.55 | pIC50 [2]: 4.85 | pIC50 [4]: 6.82

N#Cc1ccc(Cn2cncc2CN(CCc2ccccc2)[C@H]2CCN(Cc3ccccc3)C2=O)cc1
pIC50 [1]: 7.29 | pIC50 [2]: 4.82 | pIC50 [4]: 6.34

N#Cc1ccc(Cn2cncc2CCN[C@H]2CCN(Cc3ccccc3)C2=O)cc1
pIC50 [1]: 6.57 | pIC50 [2]: 5.13

N#Cc1ccc(Cn2cncc2CN(CCN2CCNCC2)[C@H]2CCN(Cc3cccc(Cl)c3)C2=O)cc1
pIC50 [2]: < 4.30

N#Cc1ccc(Cn2cncc2CN[C@H]2CCN(Cc3ccc(Cl)cc3)C2=O)cc1
pIC50 [1]: 7.60 | pIC50 [2]: 4.82 | pIC50 [4]: 7.28

N#Cc1ccc(Cn2cncc2CCN[C@@H]2CCN(CCc3ccccc3)C2=O)cc1
pIC50 [1]: 6.42 | pIC50 [2]: 5.82

N#Cc1ccc(Cn2cncc2CN[C@H]2CCN(C(=O)c3cccc4ccccc34)C2)cc1
pIC50 [1]: 7.96 | pIC50 [2]: 6.06 | pIC50 [4]: 6.48

N#Cc1ccc(Cn2cncc2CN[C@H]2CCN(c3ccccn3)C2=O)cc1
pIC50 [1]: 6.43 | pIC50 [2]: 4.44

CC(C)(C)OC(=O)NCCCN(Cc1cncn1Cc1ccc(C#N)cc1)[C@H]1CCN(Cc2ccccc2)C1=O
pIC50 [2]: 5.44

N#Cc1ccc(Cn2cncc2CN[C@H]2CCN(c3ccc(Cl)cc3)C2=O)cc1
pIC50 [1]: 7.68 | pIC50 [2]: 4.96 | pIC50 [4]: 7.52

N#Cc1ccc(Cn2cncc2CN(CCCc2ccccc2)[C@H]2CCN(Cc3cccc(Cl)c3)C2=O)cc1
pIC50 [2]: 5.19

N#Cc1ccc(Cn2cncc2CN[C@H]2CCN(C(=O)c3cccnc3)C2)cc1
pIC50 [1]: 5.70 | pIC50 [2]: < 4.30

N#Cc1ccc(Cn2cncc2CN[C@H]2CCN(c3ccccc3Cl)C2=O)cc1
pIC50 [1]: 8.82 | pIC50 [2]: 4.38 | pIC50 [4]: 7.85

N#Cc1ccc(Cn2cncc2CN[C@H]2CCN(c3cccnc3)C2=O)cc1
pIC50 [1]: 7.07 | pIC50 [2]: < 4.70 | pIC50 [4]: 6.62

N#Cc1ccc(Cn2cncc2CN[C@H]2CCN(C(=O)c3cccnc3S)C2)cc1
pIC50 [1]: 5.54 | pIC50 [2]: < 4.30 | pIC50 [3]: 4.96

N#Cc1ccc(Cn2cncc2CN[C@H]2CCN(C(=O)c3ccc(Cl)cc3)C2)cc1
pIC50 [1]: 7.05 | pIC50 [2]: 4.72 | pIC50 [4]: 7.15

N#Cc1ccc(Cn2cncc2CN[C@H]2CCN(CCc3ccccc3)C2=O)cc1
pIC50 [1]: 6.64 | pIC50 [2]: 4.32

N#Cc1ccc(Cn2cncc2CN[C@H]2CCN(C(=O)c3cccc(Cl)c3)C2)cc1
pIC50 [1]: 7.57 | pIC50 [2]: 4.96 | pIC50 [3]: 5.24 | pIC50 [4]: 7.17

CCSc1ncccc1C(=O)N1CC[C@H](NCc2cncn2Cc2ccc(C#N)cc2)C1
pIC50 [1]: 8.32 | pIC50 [2]: ~5.29 | pIC50 [3]: 4.85 | pIC50 [4]: 8.21

N#Cc1ccc(Cn2cncc2CN(CCCc2ccccc2)[C@H]2CCN(Cc3ccccc3)C2=O)cc1
pIC50 [2]: 4.92

N#Cc1ccc(Cn2cncc2CN[C@H]2CCN(C(=O)c3cncc(Br)c3)C2)cc1
pIC50 [1]: 7.37 | pIC50 [2]: 4.39 | pIC50 [3]: 5.22 | pIC50 [4]: 7.31

N#Cc1ccc(Cn2cncc2CN[C@H]2CCN(C(=O)c3ccccc3Cl)C2)cc1
pIC50 [1]: 7.19 | pIC50 [2]: 4.72

N#Cc1ccc(Cn2cncc2CN(CCCN)[C@H]2CCN(Cc3cccc(Cl)c3)C2=O)cc1
pIC50 [1]: 8.12 | pIC50 [2]: < 4.30 | pIC50 [3]: 6.32 | pIC50 [4]: 6.82

CC(C)(C)OC(=O)NCCCN(Cc1cncn1Cc1ccc(C#N)cc1)[C@H]1CCN(Cc2cccc(Cl)c2)C1=O
pIC50 [1]: 8.89 | pIC50 [2]: 5.57 | pIC50 [3]: 6.96 | pIC50 [4]: 8.96

N#Cc1ccc(Cn2cncc2CN[C@H]2CCN(C(=O)c3ccccc3)C2)cc1
pIC50 [1]: 6.96 | pIC50 [2]: 4.62

N#Cc1ccc(Cn2cncc2CCN[C@@H]2CCN(Cc3ccccc3)C2=O)cc1
pIC50 [1]: 6.60 | pIC50 [2]: 4.96

N#Cc1ccc(Cn2cncc2CN[C@@H]2CCN(CCc3ccccc3)C2=O)cc1
pIC50 [1]: 6.60 | pIC50 [2]: 4.51

CCCN(Cc1cncn1Cc1ccc(C#N)cc1)[C@H]1CCN(Cc2ccccc2)C1=O
pIC50 [1]: 7.23 | pIC50 [4]: 7.44

N#Cc1ccc(Cn2cncc2CN(Cc2ccccc2)[C@H]2CCN(Cc3ccccc3)C2=O)cc1
pIC50 [1]: 7.17 | pIC50 [2]: 4.70

N#Cc1ccc(Cn2cncc2CN(CCCCc2ccccc2)[C@H]2CCN(Cc3ccccc3)C2=O)cc1
pIC50 [1]: 7.38 | pIC50 [2]: 5.34 | pIC50 [4]: 6.51

N#Cc1ccc(Cn2cncc2CN[C@H]2CCN(c3cccc(Cl)c3)C2=O)cc1
pIC50 [1]: 8.08 | pIC50 [2]: 5.19 | pIC50 [4]: 7.52

N#Cc1ccc(Cn2cncc2CCN[C@@H]2CCN(c3ccccc3)C2=O)cc1
pIC50 [1]: 6.92 | pIC50 [2]: 4.80

N#Cc1ccc(Cn2cncc2CN[C@H]2CCN(Cc3ccccc3Cl)C2=O)cc1
pIC50 [1]: 8.28 | pIC50 [2]: 4.96 | pIC50 [4]: 8.57

N#Cc1ccc(Cn2cncc2CN[C@H]2CCN(Cc3cccc(Cl)c3)C2=O)cc1
pIC50 [2]: 5.47

N#Cc1ccc(Cn2cncc2CN[C@H]2CCN(c3ccccc3)C2=O)cc1
pIC50 [1]: 7.13 | pIC50 [2]: 4.34 | pIC50 [4]: 7.57

N#Cc1ccc(Cn2cncc2CN[C@@H]2CCN(Cc3ccccc3)C2=O)cc1
pIC50 [2]: 4.34

N#Cc1ccc(Cn2cncc2CN[C@H]2CCN(C(=O)c3ccc[nH]c3=O)C2)cc1
pIC50 [1]: 5.17 | pIC50 [2]: < 4.30

Cc1ncccc1C(=O)N1CC[C@H](NCc2cncn2Cc2ccc(C#N)cc2)C1
pIC50 [1]: 7.00 | pIC50 [2]: < 4.30 | pIC50 [3]: < 5.00 | pIC50 [4]: 6.21

COc1ncccc1C(=O)N1CC[C@H](NCc2cncn2Cc2ccc(C#N)cc2)C1
pIC50 [1]: 6.82 | pIC50 [2]: < 4.30

N#Cc1ccc(Cn2cncc2CN[C@H]2CCN(c3ccncc3)C2=O)cc1
pIC50 [1]: 7.37 | pIC50 [2]: < 4.70 | pIC50 [4]: 6.70

N#Cc1ccc(Cn2cncc2CN[C@@H]2CCN(c3ccccc3)C2=O)cc1
pIC50 [1]: 6.70 | pIC50 [2]: 4.39

N#Cc1ccc(Cn2cncc2CN[C@H]2CCN(c3cccc4ncccc34)C2=O)cc1
pIC50 [2]: < 4.70

N#Cc1ccc(Cn2cncc2CN(Cc2cccnc2)[C@H]2CCN(Cc3ccccc3)C2=O)cc1
pIC50 [2]: < 4.30

N#Cc1ccc(Cn2cncc2CN(CCCN)[C@H]2CCN(Cc3ccccc3)C2=O)cc1
pIC50 [2]: < 4.30

N#Cc1ccc(Cn2cncc2CN(CCN2CCOCC2)[C@H]2CCN(Cc3cccc(Cl)c3)C2=O)cc1
pIC50 [2]: 4.92

CSc1ncccc1C(=O)N1CC[C@H](NCc2cncn2Cc2ccc(C#N)cc2)C1
pIC50 [2]: 4.55
